For one data set, the target named is Prostacyclin receptor (Homo sapiens, UniProt P43119). In words: Displacement of [3H]iloprost from human IP receptor expressed in HEK293-EBNA cells by scintillation counting. In kind it is cell-based. Summed up:
(§1)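 Radioligand binding on membranes from HEK 293(EBNA) clonal lines overexpressing each prostanoid receptor, using the respective 3H-prostaglandin or thromboxane ligand; EP4 binding also run with 10% human serum; Ki as means of at least three experiments (rEP2, rEP3 n = 1).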
A general note: Displacement assays read how much labelled ligand stays bound in the presence of the test substance.

The target of data set [1] is T1, Prostaglandin E2 receptor EP4 subtype (Homo sapiens, UniProt P35408). In words: Antagonist activity at human EP4 receptor expressed in HEK293 cells assessed as inhibition of PGE2-induced cAMP accumulation by scintillation proximity assay in presence of 10% human serum. In kind it is functional, cell-based. The method, boiled down: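 Functional EP4 assay in the same HEK 293(EBNA) clonal line overexpressing human EP4; inhibition of PGE2-induced cAMP accumulation, run in presence of 10% human serum to gauge serum protein binding; IC50 values are means of at least three experiments.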
T1 sequence (P35408 whole entry): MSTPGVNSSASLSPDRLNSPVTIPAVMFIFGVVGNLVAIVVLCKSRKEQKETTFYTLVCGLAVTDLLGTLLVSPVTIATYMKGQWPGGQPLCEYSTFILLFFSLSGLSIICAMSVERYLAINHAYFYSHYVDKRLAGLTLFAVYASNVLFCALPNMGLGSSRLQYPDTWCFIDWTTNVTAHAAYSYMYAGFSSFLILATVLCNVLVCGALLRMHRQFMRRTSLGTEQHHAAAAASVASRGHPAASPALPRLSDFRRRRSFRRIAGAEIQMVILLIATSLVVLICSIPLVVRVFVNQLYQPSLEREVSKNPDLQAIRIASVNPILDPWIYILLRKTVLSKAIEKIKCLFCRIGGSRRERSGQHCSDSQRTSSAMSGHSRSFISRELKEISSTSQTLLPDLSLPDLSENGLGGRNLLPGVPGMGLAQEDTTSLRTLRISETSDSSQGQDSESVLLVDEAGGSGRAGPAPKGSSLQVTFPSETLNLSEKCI

Data set [2] is described as follows: Half life in C57BL/6 mouse at 5 mg/kg, iv. It is filed as ADME, organism-based. Further details: dose 5 mg/kg, route intravenous. The note with it: in vivo. Summed up: (§2)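 Overnight-fasted animals dosed po in 0.5% methocel or iv in 60% PEG 200; plasma from serial blood samples stored at -10 °C, protein-precipitated with equal volume acetonitrile/0.1% formic acid, analysed by LC/MS/MS with internal standard against spiked blank-plasma standards; Cmax from po data, half-life from iv data.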

For data set [3], the target named is T2, Prostaglandin D2 receptor (Homo sapiens, UniProt Q13258).
T2 sequence (Q13258 whole entry): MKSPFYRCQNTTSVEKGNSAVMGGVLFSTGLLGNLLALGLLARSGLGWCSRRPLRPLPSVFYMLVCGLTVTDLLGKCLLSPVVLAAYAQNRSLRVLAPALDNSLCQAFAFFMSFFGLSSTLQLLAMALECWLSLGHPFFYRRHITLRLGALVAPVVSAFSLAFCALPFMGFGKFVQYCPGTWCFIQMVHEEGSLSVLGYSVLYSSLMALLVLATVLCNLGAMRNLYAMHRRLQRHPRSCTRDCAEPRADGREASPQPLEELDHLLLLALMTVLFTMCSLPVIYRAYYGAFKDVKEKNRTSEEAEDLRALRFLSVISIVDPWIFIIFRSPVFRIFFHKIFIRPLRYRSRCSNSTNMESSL
In words: Displacement of [3H]PGD2 from human DP1 receptor expressed in HEK293-EBNA cells by scintillation counting. In kind it is cell-based. The method, boiled down:
as §1

A short description of data set [4]: Cmax in Beagle dog at 5 mg/kg, po. It is filed as ADME, organism-based, Canis lupus familiaris. Further details: dose 5 mg/kg, route oral. The note with it: in vivo. The method, boiled down:
as §2

In data set [5] the test system is Rattus norvegicus. In words: Gastrointestinal toxicity in Sprague-Dawley rat assessed as urinary excretion of 51Cr-EDTA at 3 to 30 mg/kg/day, po once daily for 5 days. Also on record: route oral. It is filed as organism-based, Urine. The note with it: in vivo, 120 h. The method, boiled down:
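Male SD rats dosed orally once daily in 0.5% methocel (3, 10, 30 mg/kg for 5 days, or 5 mg/kg for 3 days); single oral 51Cr-EDTA given on day 4 or day 2 respectively; urinary 51Cr excretion as GI permeability index; n = 5/group treated, 4 vehicle; 1-way ANOVA/Dunnett's.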

The target in data set [6] is T1, Prostaglandin E2 receptor EP4 subtype. In words: Activity at EP4 receptor in human whole blood assessed as blockade of inhibition of TNF-alpha-induced IP10 release. In kind it is functional, tissue-based. Summed up: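 Human whole blood; TNF-alpha-stimulated IP-10 release, suppressed by the selective EP4 agonist L-902688 (used in place of PGE2); antagonism measured as reversal of that suppression; IC50.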

Data set [7] in a line: Volume of distribution at steady state in Sprague-Dawley rat at 20 mg/kg, po and 5 mg/kg, iv. It is filed as ADME, organism-based. Conditions: in vivo, read-out: Vdss. Summed up: as §2
The target of data set [8] is T3, Prostaglandin D2 receptor 2 (Homo sapiens, UniProt Q9Y5Y4).
T3 sequence (Q9Y5Y4 whole entry): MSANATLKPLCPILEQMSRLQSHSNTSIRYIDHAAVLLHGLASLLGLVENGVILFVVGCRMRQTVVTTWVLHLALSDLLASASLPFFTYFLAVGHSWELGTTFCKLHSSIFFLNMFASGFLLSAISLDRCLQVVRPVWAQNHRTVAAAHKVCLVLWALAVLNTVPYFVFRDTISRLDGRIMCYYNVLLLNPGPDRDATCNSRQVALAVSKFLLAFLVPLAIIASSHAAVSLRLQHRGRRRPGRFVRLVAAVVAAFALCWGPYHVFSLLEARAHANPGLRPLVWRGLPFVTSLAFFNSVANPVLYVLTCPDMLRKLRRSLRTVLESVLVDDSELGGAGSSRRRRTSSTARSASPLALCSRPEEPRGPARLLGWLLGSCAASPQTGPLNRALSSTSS
In words: Displacement of [3H]PGD2 from human DP2 receptor expressed in HEK293-EBNA cells by scintillation counting. It is filed as cell-based. The method, boiled down: as §1

Data set [9] is described as follows: Oral bioavailability in C57BL/6 mouse at 20 mg/kg. The note with it: in vivo. In kind it is ADME, organism-based. Summed up:
as §2

The target in data set [10] is T4, Prostaglandin E2 receptor EP3 subtype (Homo sapiens, UniProt P43115).
T4 sequence (P43115 whole entry): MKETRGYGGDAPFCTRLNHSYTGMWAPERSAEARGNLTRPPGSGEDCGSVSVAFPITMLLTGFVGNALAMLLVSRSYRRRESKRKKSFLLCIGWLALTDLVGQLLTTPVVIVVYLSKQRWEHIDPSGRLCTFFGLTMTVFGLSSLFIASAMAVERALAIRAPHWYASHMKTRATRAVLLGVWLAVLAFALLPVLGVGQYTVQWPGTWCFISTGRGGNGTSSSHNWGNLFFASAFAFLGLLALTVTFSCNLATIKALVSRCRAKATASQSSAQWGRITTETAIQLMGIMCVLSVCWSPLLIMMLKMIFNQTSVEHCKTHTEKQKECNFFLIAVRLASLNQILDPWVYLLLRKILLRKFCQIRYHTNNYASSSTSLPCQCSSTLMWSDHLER
In words: Displacement of [3H]PGE2 from human EP3 receptor expressed in HEK293-EBNA cells by scintillation counting. In kind it is cell-based. The method, boiled down: as §1

Data set [11] concerns Rattus norvegicus. In words: Plasma concentration in complete Freund's adjuvant-induced Sprague-Dawley rat inflammatory pain model at 0.1 mg/kg/day, po. It is filed as ADME, organism-based. The note with it: in vivo. Further details: route oral. The method, boiled down: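 Adjuvant-induced arthritis in rats: CFA injected into primary paw on day 0; oral dosing in 0.5% methocel once daily for 9 days starting day 9; secondary paw swelling measured; plasma levels taken 24 h after final dose; n = 7/group; 1-way ANOVA/Dunnett's vs vehicle.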

A short description of data set [12]: Plasma clearance in Beagle dog at 5 mg/kg, po and 1 mg/kg, iv. It is filed as ADME, organism-based, Canis lupus familiaris. The method, boiled down: as §2
In data set [13] the test system is Rattus norvegicus. In words: Analgesic activity in po dosed Sprague-Dawley rat assessed as inhibition of carrageenan-induced mechanical hyperalgesia relative to control. In kind it is functional. Summed up: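 SD rats given subplantar carrageenan; compound dosed orally as a single dose; mechanical hyperalgesia read at 3 h post carrageenan, 1 h post dose; inhibition expressed vs vehicle control; n = 10-20/group; 1-way ANOVA/Dunnett's.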

Data set [14] deals with T1, Prostaglandin E2 receptor EP4 subtype. In words: Displacement of [3H]PGE2 from human EP4 receptor expressed in HEK293-EBNA cells by scintillation counting. In kind it is cell-based. Summed up: as §1
Data set [15] can be described thus: Cmax in Sprague-Dawley rat at 20 mg/kg, po. Conditions: in vivo. Also on record: dose 20 mg/kg, route oral. In kind it is ADME, organism-based. Summed up: as §2

Prostacyclin receptor, sequence (P43119 whole entry): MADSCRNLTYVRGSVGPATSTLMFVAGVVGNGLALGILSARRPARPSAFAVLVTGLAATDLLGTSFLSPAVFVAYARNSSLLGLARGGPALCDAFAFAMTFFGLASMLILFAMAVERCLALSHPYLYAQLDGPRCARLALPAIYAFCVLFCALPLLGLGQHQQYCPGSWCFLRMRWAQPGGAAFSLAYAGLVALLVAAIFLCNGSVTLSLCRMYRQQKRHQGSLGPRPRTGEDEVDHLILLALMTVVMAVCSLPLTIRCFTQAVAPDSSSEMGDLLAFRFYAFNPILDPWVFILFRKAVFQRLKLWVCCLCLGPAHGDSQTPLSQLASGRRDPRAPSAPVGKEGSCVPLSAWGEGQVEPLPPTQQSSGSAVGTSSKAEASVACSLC

Turning to `Cc1sc(C)c(C(=O)NC2(c3ccc(C(=O)O)cc3)CC2)c1Cc1ccc(C(F)(F)F)cc1`, the inhibitory constant (Ki) (as a rule, a dissociation constant, usually derived from enzyme kinetics or from competition with a known ligand) at Prostacyclin receptor was > 22 µM; in data set [3], > 3.9 µM; in data set [8], > 21 µM; in data set [10] it was > 7.9 µM; in data set [14] it was 0.00056 µM. Besides, the values for the 50% inhibitory concentration (IC50) in [1] and in [6] were 0.0029 µM and 0.011 µM, respectively. In addition, the half-life (as a rule, the time in which the quantity being followed falls by half) in [2] was 15 h. Moreover, the peak concentration (Cmax) (as a rule, the peak of the concentration-time curve) in data set [4] was found to be 3.3 µM; in data set [15], 4.5 µM. Besides, the Activity result in the data set with Rattus norvegicus [5] is “Non-toxic”. For the same molecule, the Vd in [7] was 2.6 L/kg. In addition, in [9], the bioavailability (in general, the share of a dose that reaches the circulation, judged against a reference dose that is usually intravenous) turned out to be 21%. Further, the concentration in the data set on Rattus norvegicus [11] stood at 0.004 µM. Besides, the clearance in [12] was 3.2 mL/min/kg. Further, the “inhibition (INH)” value with Rattus norvegicus [13] came out at 60%.

These data come from ChEMBL document CHEMBL1157608, “The discovery of 4-{1-[({2,5-dimethyl-4-[4-(trifluoromethyl)benzyl]-3-thienyl}carbonyl)amino]cyclopropyl}benzoic acid (MK-2894), a potent and selective prostaglandin E2 subtype 4 receptor antagonist” (J Med Chem, 2010).
